Experimental data from ChEMBL document CHEMBL4715807, “Development of Small Molecules with a Noncanonical Binding Mode to HIV-1 Trans Activation Response (TAR) RNA” (J Med Chem, 2016).
Activity calls are given as the source filed them. The calls are words filed in the database; no cut-off is given here.

Experiments:
[1] = Binding affinity to HIV1 TAR by FRET based Tat/TAR displacement assay; set-up: species or system Human immunodeficiency virus 1
How it was run: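 Unlabeled TAR (100 nM) with 16-mer Tat peptide (N-terminal FAM, C-terminal TAMRA; 12 nM) in 50 mM Tris pH 7.4, 20 mM KCl, 0.01% Triton X-100, 5% DMSO; compound added and incubated 30 min at room temperature with rocking. Read at ex 485/em 590 nm. Controls: complex alone for 0% inhibition, peptide alone for 100%.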

[2] = Binding affinity to HIV1 23-2AP TAR by 2-AP based fluorescence assay; set-up: species or system Human immunodeficiency virus 1; settings: read-out: Kd(app)
How it was run: (§1)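 2-AP-labelled TAR hairpin (U23 or U25 replaced) annealed at 95 °C 3 min, cooled ≥30 min, used at 1 μM in PBS pH 7.4 with compound added from DMSO, 30 min at room temperature with rocking. Fluorescence read at ex 310/em 365 nm, compound fluorescence subtracted, normalized to free RNA. Apparent Kd from nonlinear fit; highest concentration 400 μM; triplicates, ± SD.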

[3] = Binding affinity to HIV1 25-2AP TAR by 2-AP based fluorescence assay; set-up: species or system Human immunodeficiency virus 1; settings: read-out: Kd(app); how it was run: as §1
[4] = system: Human immunodeficiency virus 1; assay: Binding affinity to HIV1 TAR by NMR analysis
How it was run: (§2)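 NMR buffer: 20 mM d19-Bis-Tris pH 6.5, 10 mM NaCl, DSA reference, in D2O or 95% H2O/5% D2O. Ligand stocks 10 mM in d6-DMSO; free-ligand samples […], final DMSO 15%. RNA heated 90 °C 4 min, snap-cooled at −20 °C. 1D 1H with excitation sculpting; ligand line broadening with 10 μM TAR; TOCSY shift perturbations.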

[5] = system: Human immunodeficiency virus 1; assay: Binding affinity to HIV-1 TAR RNA 5'-UTR assessed as induction of chemical reactivity by SHAPE analysis
How it was run: (§3)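 RNA (5 pmol) heated to 90 °C 3 min, slowly cooled to 4 °C, in 50 mM Tris-HCl pH 8.0, 100 mM NaCl, 5 mM MgCl2, then 37 °C for 15 min. Ligand added to final 5 or 0.5 μM, 10 min at room temperature. 1M7 at final 3.5 mM (DMSO alone for control), 37 °C 5 min. Primer extension with SuperScript III, capillary electrophoresis; control peak areas subtracted.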

[6] = system: Human immunodeficiency virus 1; assay: Effect on global topology of HIV-1 RNA 5'-UTR by SHAPE analysis; how it was run: as §3
[7] = system: Human immunodeficiency virus 1; assay: Binding affinity to HIV1 TAR assessed as induction of chemical shift perturbations of TAR residues by NMR analysis; how it was run: as §2
[8] = system: Human immunodeficiency virus 1; assay: Binding affinity to HIV1 TAR by TOCSY NMR analysis; how it was run: as §2
[9] = system: Human immunodeficiency virus 1; assay: Binding affinity to HIV-1 TAR RNA 5'-UTR assessed as decrease in 1M7 reactivity for residue U25 within TAR bulge and U31, G33 and A35 within apical loop by SHAPE analysis; how it was run: as §3
[10] = system: Human immunodeficiency virus 1; assay: Binding affinity to HIV-1 TAR RNA 5'-UTR assessed as 1M7 reactivity reduction throughout TAR with residues U13-14, C19, and G32 by SHAPE analysis; how it was run: as §3

Row | IC50 [1] [µM] | Kd [2] [µM] | Kd [3] [µM] | Activity [4] | Activity [5] | Activity [6] | Activity [7] | Activity [8] | Activity [9] | Activity [10] | Structure (SMILES)
1 | > 400 | 55.4 | 48.5 | – | – | – | – | – | – | – | Cc1cnc2sc(C(=O)Nc3cccc(C(F)(F)F)c3)c(N)c2c1
2 | > 400 | 94.1 | 66.5 | – | – | – | – | – | – | – | Cc1ccnc2sc(C(=O)Nc3cccc(C(F)(F)F)c3)c(N)c12
3 | > 400 | 69.4 | 66.4 | – | – | – | – | – | – | – | Cc1ccc2c(N)c(C(=O)NCc3cccc(C(F)(F)F)c3)sc2n1
4 | > 400 | > 400 | > 400 | inactive | – | – | – | – | – | – | Cc1ccc2c(N)c(S(=O)(=O)Nc3cccc(F)c3)sc2n1
5 | > 400 | 107 | 43.3 | – | – | – | – | – | – | – | CC(C)c1ccc2c(N)c(C(=O)Nc3cccc(C(F)(F)F)c3)sc2n1
6 | > 400 | 54.1 | 47.7 | – | – | – | – | – | – | – | Cc1ccc2c(N)c(C(=O)Nc3cccc(C(F)(F)F)c3)sc2n1
7 | 37.6 | 44.1 | 50.2 | – | – | – | – | – | – | – | Nc1c(-c2nnc(-c3cccc(C(F)(F)F)c3)o2)sc2ncccc12
8 | > 400 | > 400 | > 400 | – | – | – | – | – | – | – | Cc1ccc2c(n1)sc1c(=O)n(-c3cccc(C(F)(F)F)c3)c(=O)[nH]c12
9 | 87 | 84.1 | 75.3 | – | – | – | – | – | – | – | Cc1ccc2c(N)c(C(=O)Nc3ccc(C(F)(F)F)cc3)sc2n1
10 | > 400 | 51.1 | 40 | Active | Active | inactive | Dose-dependent effect | Active | Active | – | Cc1ccc2c(N)c(C(=O)Nc3ccncc3)sc2n1
11 | 40.1 | 75 | 49.1 | – | Active | inactive | – | – | – | Active | Cc1ccc2c(N)c(-c3nnc(-c4cccc(C(F)(F)F)c4)o3)sc2n1
12 | > 400 | 89.5 | 68 | – | – | – | – | – | – | – | Cc1ccc2c(N)c(C(=O)Nc3cccnc3)sc2n1
13 | 45.1 | 46 | 47.7 | – | – | – | – | – | – | – | Cc1ccc2c(N)c(-c3nc(-c4cccc(C(F)(F)F)c4)no3)sc2n1
14 | > 400 | 64.3 | 50.3 | – | – | – | – | – | – | – | Cc1ccc2c(N)c(C(=O)Nc3ccccn3)sc2n1
15 | > 400 | > 400 | > 400 | – | – | – | – | – | – | – | Cc1ccc2c(N)c(S(=O)(=O)Nc3cccc(C(F)(F)F)c3)sc2n1
16 | 90.4 | > 400 | 90.1 | – | – | – | – | – | – | – | Cc1ccc2c(N)c(C(=O)Nc3ccccc3C(F)(F)F)sc2n1
17 | > 400 | > 400 | > 400 | – | – | – | – | – | – | – | Cc1ccc2cc(C(=O)Nc3cccc(C(F)(F)F)c3)sc2n1
18 | > 300 | 56.9 | 44.6 | – | – | – | – | – | – | – | Cc1ccc2c(N)c(-c3nnc(-c4ccccc4)o3)sc2n1
19 | > 400 | 45.6 | 42.5 | – | – | – | – | – | – | – | Cc1ccc2c(N)c(-c3nnc(-c4cccc(Cl)c4)o3)sc2n1
